Results as given in PMC9320808 (Chemmedchem, 2022).
Read-outs that look alike come from different tables or passages of the source.

Legend:
[1] = test system: PD−L1; conditions: cited from earlier work
[2] = target: PD‐1/PD−L1 (Homo sapiens, UniProt Q9NZQ7); assay: Homogenous time-resolved fluorescence; format: binding; conditions: read-out: Measured IC50; HTRF PD-1/PD-L1 assay; mean±SD, n=2–3 in triplicate
Method in brief: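 Competitive TR-FRET (HTRF) kit assay: PD-L1-6His-tag and PD-1-Ig, detected by anti-human IgG-Eu³⁺ cryptate and anti-6HIS-XL665 antibody. Test compounds plated per the kit instructions. Signal read on a multimode plate reader, and IC50 derived from the inhibition of PD-1/PD-L1 binding.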

PD‐1/PD−L1, sequence (Q9NZQ7 19-238 limits assumed): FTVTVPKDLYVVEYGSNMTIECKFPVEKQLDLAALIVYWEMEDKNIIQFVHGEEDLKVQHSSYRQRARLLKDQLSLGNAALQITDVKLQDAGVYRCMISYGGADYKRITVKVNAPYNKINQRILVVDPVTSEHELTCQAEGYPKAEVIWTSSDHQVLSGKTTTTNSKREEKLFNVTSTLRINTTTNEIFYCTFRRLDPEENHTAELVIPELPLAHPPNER

Row | IC50 [2] | Substance | IC50 ([1]; read-out: Reported IC50, literature value) | IC50 ([1]; read-out: reported IC50, reported value for BMS71)
1 | 2.25 ± 0.36 nM | Atezolizumab: therapeutic antibody targeting PD−L1 | 3.83 nM | –
2 | – | Cyclo(AcPhe−^mPhe−^mNle−^mGly−Asp−Val−^mPhe−Tyr−^mGly−Trp−Tyr−Leu−Cys)‐Gly−NH2 [BMS71] | – | 7 nM
